Screening results: PubChem, several laboratories
HUVEC inhibit: inhibitors of HUVEC proliferation, primary screen, cell-based, 384-well | CellTiter-Glo luminescence, 72 h; stronger effect = lower value | viability, % at 10 µM (by protocol) | 1.1% of 86,000 active;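 active = viability at or below 30%; inactive = viability above 30%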;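 also: 100% = median luminescence of DMSO-only cell control wells on each plate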
Jurkat tox 60K: cytotoxicity toward Jurkat T cells, primary screen, cytotoxicity control, cell-based, Jurkat E6.1, 60K MLSMR library; inhibition, % at 4 µM; AID 463, 2006; Jurkat E6.1 viability, ATP luminescence, 48 h; 1.2% of 56,000 active;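 active = inhibition above the mean inhibition of all tested compounds plus 3 SD, cut at about 28% in these data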
H69AR growth 86K: proliferation blockers of H69AR lung cancer cells, primary screen, cell-based, human, 86K library | 6% of 85,000 active | viability, % at 10 µM | H69AR lung tumor viability, ATP luminescence, 72 h; stronger effect = lower value;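 active = viability at or below 40%; inactive = viability above 40%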;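 also: multidrug resistant small cell line overexpressing MRP-1 efflux transporter; 100% = mean luminescence of untreated control wells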
Lung fibro prol: antiproliferative effect on LL 47 fibroblasts – human, LL 47 cells, CellTiter-Glo luminescence, primary screen; 1.1% of 85,000 active; viability, % at 10 µM; LL 47 human lung fibroblast viability, ATP luminescence; stronger effect = lower value;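 active = viability at or below 50% in the single dose screen; inactive = viability above 50%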;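 also: compound exposure lasted 72 h before the ATP readout; 100% = median luminescence of untreated cell-only wells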
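Signal: luminescent ATP detection, CellTiter-Glo; assay system: LL 47 human lung fibroblasts; input: 1,150 cells/well; incubation: overnight cell rest, 72 h compound treatment at 37 °C; measure: % viability versus median cells-only luminescence; medium: IMEM growth medium with 15% fetal bovine serum; dosing: compound addition at 0.1% DMSO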
* marks the source's active call; other numbers are inactive results; · = no result shown. Only some compounds are listed: those with a hit (about 6.6% of all), similar ones and a draw of the others.

SMILES	HUVEC inhibit	Jurkat tox 60K	H69AR growth 86K	Lung fibro prol
N#CC(=C1CCCC1)c1nc(-c2ccccc2O)cs1	80.3	·	28.9*	88.0
COc1ccccc1-n1cnc(N)c1C(=O)c1ccccc1	68.2	36.1*	23.6*	72.5
Cc1nccc2[nH]c(=O)c(C(=O)NC3CCN(Cc4ccccc4)CC3)cc12	93.4	5.1	91.8	95.2
O=C(COC(=O)CC12CC3CC(CC(C3)C1)C2)Nc1ncc(Cl)cc1Cl	95.3	·	89.5	101.3
CC(C)(C)c1nn(-c2ccccc2)c2[nH]c(=O)c(CNCc3ccc4c(c3)OCO4)cc12	4.6*	·	1.1*	62.6
CCCCNc1ncnc2c1cnn2-c1ccc(C)cc1C	96.7	8.2	37.4*	91.6
COc1cccc(C2/C(=C(/O)c3ccncc3)C(=O)C(=O)N2CCCN2CCOCC2)c1OC (centres undefined)	97.2	-1.5	93.4	95.7
COC(=O)c1cn(CC(=O)N2C(C)CCCC2C)c2ccccc12 (centres undefined)	99.2	·	74.8	108.8
O=C(CSc1ccccc1)Nc1ccccc1N1CCOCC1	100.6	10.4	91.4	94.9
O=C(NCc1ccccc1)NC1(C(=O)N2CCN(c3ccccc3)CC2)CCCCC1	100.4	-3.2	84.7	94.7
CN(C)CCCOc1ccc(C(C)(C)c2ccccc2)cc1	33.8	·	27.7*	78.7
CN(C)C=Nc1ncc2c3ccccc3n(CCN(C)C)c2c1C#N	65.5	-5.6	53.8	63.4
O=C(Nc1ccc(N2CCN(C(=O)c3ccco3)CC2)c(Cl)c1)c1c(F)c(F)c(F)c(F)c1F	68.8	-0.2	42.2	87.7
Cc1cc(C)c2nc(SCCc3ccccc3)nc(C)c2c1	101.7	·	101.1	101.8
CCN(C1CCCCC1)S(=O)(=O)c1ccc(S(=O)(=O)N(CC(=O)Nc2ccccc2)C2CC2)cc1	92.5	·	58.3	87.4
O=C1CSC(=S)N1Cc1cccnc1	51.2	3.6	1.2*	36.5*
Cc1cc(C)c(S(=O)(=O)Nc2cccc3nsnc23)c(C)c1	92.5	-6.3	2.5*	97.9
Cn1c(C(=O)N2CCCC(C(=O)NCc3cccs3)C2)cc2sccc21 (centres undefined)	89.3	-4.3	87.8	93.1
CCCNc1cc(C)c(C#N)c2nc3ccccc3n12	91.2	·	37.4*	107.5
O=C(CSc1nnc2c3cc(F)ccc3nc(-c3ccccc3)n12)N1CCOCC1	57.4	8.8	83.6	86.6
CCOC(=O)CNC(=O)CSc1nc2cccnc2n1Cc1ccccc1	105.5	-1.6	93.2	103.3
Cc1cc(C)c(NC(=O)C2CSCCS2)c(C)c1 (centres undefined)	·	-1.6	·	·
CCOC(=O)N1CCN(C(=O)c2oc3ccc(S(=O)(=O)N4CCCCC4)cc3c2C)CC1	104.7	-0.8	93.0	93.5
CC(Sc1nc(N(C)C)nc(N2CCOCC2)n1)C(=O)Nc1ccccc1 (centres undefined)	101.7	7.3	31.4*	94.4
COc1ccc2c(c1)sc1nc(-c3ccccc3)cn12	47.0	99.6*	19.5*	94.0
SMILES	HUVEC inhibit	Jurkat tox 60K	H69AR growth 86K	Lung fibro prol
Cc1cccn2c(=O)c3cc(C(=O)NC(C)c4ccccc4)c(=N)n(CCCn4ccnc4)c3nc12 (centres undefined)	64.7	8.4	11.8*	68.3
CN1c2ccccc2C(C)(C)C12C=Nc1c(ccc3ccccc13)O2 (centres undefined)	111.6	·	85.0	98.2
CCCCCCn1ccc(=N)cc1	95.2	40.9*	74.4	96.1
CCN(CC)CCn1c2ccccc2c2cnc(N)c(C#N)c21	76.7	·	28.8*	22.3*
COC(=O)c1nn(-c2ccccc2)nc1-c1nn(-c2ccccc2)nc1C(=O)OC	88.4	·	25.9*	91.1
COc1ccccc1-c1nnc(SC/C(O)=C(\C#N)c2nc3ccccc3[nH]2)n1C1CCCCC1	73.9	-8.3	69.3	96.5
O=C(NC1CCN(Cc2ccccc2)CC1)c1cc(-c2ccccn2)nc2ccccc12	88.6	·	64.2	94.2
Cc1ccc(-c2nn3c(C)nnc3s2)cc1NCc1c(F)cccc1Cl	53.2	16.9	28.4*	56.8
CC(C)c1ccc(N2C(=O)CC(Sc3ncn[nH]3)C2=O)cc1 (centres undefined)	99.2	·	83.3	104.0
Cc1ccc2oc(=O)c3cnn(CC(=O)Nc4ccccc4N4CCN(C)CC4)c3c2c1	2.1*	-2.1	62.4	47.2*
CC(C)(C)n1[nH]c2c3c(ccc2c1=O)C(=O)c1ccccc1C3=O	3.3*	·	59.8	58.8
COc1ccc(-n2ncc3c(N4CCCCC4)ncnc32)cc1	65.9	5.0	38.9*	81.9
CC1CCCN(C(=O)C(Cc2ccccc2)n2cccc2)C1 (centres undefined)	93.9	3.4	84.9	99.7
COc1ccc(N2CCN(Cc3cc(=O)oc4cc(-c5ccccc5)c(O)cc34)CC2)cc1	32.4	5.3	3.1*	7.6*
CCCn1c(SCC(=O)Nc2ccccc2C(=O)OCC)nc2c1c(=O)n(C)c(=O)n2C	98.2	-7.5	98.2	105.2
CCOC(=O)c1c(CN2CCN(c3ccccc3)CC2)oc2ccc(O)cc12	27.3*	6.3	30.6*	91.8
CCCCC(=O)c1c(O)c2ccccc2oc1=O	·	-3.3	·	·
CC(C)Sc1nc(-c2cccs2)nc2c1c(=O)n(C)c(=O)n2C	84.3	2.8	18.9*	65.7
CCCNC(=O)CN(CCc1ccccc1)S(C)(=O)=O	89.7	·	97.1	103.7
Clc1ccc(C(c2nnnn2C2CCCC2)N2CCN(Cc3ccncc3)CC2)cc1 (centres undefined)	·	4.4	·	·
COc1ccccc1N(CC(=O)NCc1ccccc1)C(=O)CCC(=O)Nc1ccccn1	91.7	·	88.1	·
N#C/C(=C(\O)Cc1ccccc1)c1nc2ccccc2[nH]1	71.9	·	14.9*	94.8
CCOc1cc(-c2c(C#N)c(=O)[nH]c3c2c(C)nn3-c2ccc(F)cc2)ccc1O	57.8	10.1	78.5	103.2
N#C/C(=C(/O)COC(=O)CCC1CCCCC1)c1nc2ccccc2[nH]1	73.8	-4.4	24.6*	59.5
COC(=O)c1c(N)n(-c2cc(OC)cc(OC)c2)c2nc3ccccc3nc12	58.2	4.4	67.0	102.9
SMILES	HUVEC inhibit	Jurkat tox 60K	H69AR growth 86K	Lung fibro prol
CCOc1ccc(CNc2ccc(N3CCCC3)cc2)cc1	90.4	-2.1	1.8*	83.7
Cc1cc2n(c(=O)c1C#N)CCCN2c1ccccc1	96.6	·	40.7	93.5
O=C(Cn1c(=O)n(CCCC(=O)NC2CCCC2)c(=O)c2ccccc21)NCCC1=CCCCC1	85.1	-1.3	29.1*	48.5*
COc1ccc(-c2c[n+]3c4n2CCCCC4=C(c2ccccc2)C3)cc1	46.9	·	47.7	35.9*
O=C(CSc1ccccc1)Nc1ccc(N2CCOCC2)cc1	84.6	·	6.8*	91.5
CCOC(=O)C(C)Oc1cccc2c(=O)n(CC(=O)NCc3ccc4c(c3)OCO4)ccc12 (centres undefined)	50.5	86.9*	30.5*	59.9
Cc1cc(C)n(-c2ncnc3sc4c(c23)CCCC4)n1	95.5	-2.2	93.5	93.5
CC(=O)SC(C[N+](=O)[O-])c1cn(C(C)=O)c2ccccc12 (centres undefined)	101.2	·	2.3*	2.6*
